In ChEMBL document CHEMBL2169857, “Synthesis of a potent photoreactive acidic γ-secretase modulator for target identification in cells” (Bioorg Med Chem, 2012):
Activity calls are given as the source filed them. The rule behind the calls is not given here.

Test system: CHO
Assay: Modulation of gamma-secretase expressed in CHO cells co-expressing wild type APP and PS1 assessed as increase of amyloid beta-38 production sandwich ELISA
Format: cell-based
How it was run: (§1)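 CHO cells stably overexpressing wild-type APP and PS1 incubated with compounds; Aβ42, Aβ40 and, for selected compounds, Aβ38 in cell-culture supernatants quantified by sandwich ELISA; IC50 derived for Aβ42.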

In the case of `CC(C)C#C[C@H](c1ccc(Cl)cc1)N1CC[C@@H](CC(=O)O)C[C@H]1c1ccc(C(F)(F)F)cc1`, the Activity is reported as “Active”.

Molecular target: Presenilin-1 (Homo sapiens) (UniProt P49768)
Assay: Binding affinity to gamma-secretase catalytic subunit of PS1 expressed in N2a-APP cells at 0.2 uM followed by irradiated with UV light by Western blot analysis
Format: cell-based
How it was run: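 N2a-ANPP cells stably overexpressing APP and all four γ-secretase subunits treated live with 0.2 μM biotinylated photoprobe or DMSO vehicle, irradiated with 350 nm UV; membranes prepared, labeled proteins affinity-purified on streptavidin beads, resolved by SDS gel and Western blotted with antibodies to the four γ-secretase subunits or APP.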

In the case of `COC(=O)CC1CCN(C(C#CCCCCNC(=O)CCCC[C@@H]2SC[C@@H]3NC(=O)N[C@@H]32)c2ccc(C3(C(F)(F)F)N=N3)cc2)C(c2ccc(C(F)(F)F)cc2)C1` (mixture of isomers), the Activity is reported as “Active”.
In the case of `O=C(O)CC1CCN(C(C#CCCCCOC(=O)CCCC[C@@H]2SC[C@@H]3NC(=O)N[C@@H]32)c2ccc(C3(C(F)(F)F)N=N3)cc2)C(c2ccc(C(F)(F)F)cc2)C1` (mixture of isomers), the Activity is reported as “Active”.

Test system: not listed separately
Assay: Modulation of gamma-secretase expressed in CHO cells co-expressing wild type APP and PS1 assessed as inhibition of amyloid beta-42 production sandwich ELISA
Format: cell-based
How it was run: as §1

Compared with `CC(C)C#CC(c1ccc(C2(C(F)(F)F)N=N2)cc1)N1CCC(CC(=O)O)CC1c1ccc(C(F)(F)F)cc1` (racemic), `CC(C)C#C[C@H](c1ccc(C(F)(F)F)cc1)N1CC[C@@H](CC(=O)O)C[C@H]1c1ccc(C(F)(F)F)cc1` is 3.8-fold lower in IC50: 190 nM for the first, 50 nM for the second. The second is the more potent here.

`O=C(O)CC1CCN(C(C#CCCCCO)c2ccc(C3(C(F)(F)F)N=N3)cc2)C(c2ccc(C(F)(F)F)cc2)C1` (racemic) and `O=C(O)CC1CCN(C(C#CCCCCNC(=O)CCCC[C@@H]2SC[C@@H]3NC(=O)N[C@@H]32)c2ccc(C3(C(F)(F)F)N=N3)cc2)C(c2ccc(C(F)(F)F)cc2)C1` (mixture of isomers) are within 1.5-fold of each other in IC50: 2000 nM for the first, 2200 nM for the second.

`CC(C)CC[C@H](c1ccc(Cl)cc1)N1CC[C@@H](CC(=O)O)C[C@H]1c1ccc(C(F)(F)F)cc1` and `CC(C)C#C[C@H](c1ccc(Cl)cc1)N1CC[C@@H](CC(=O)O)C[C@H]1c1ccc(C(F)(F)F)cc1` are within 1.5-fold of each other in IC50: 68 nM for the first, 87 nM for the second.

Compared with `CC(C)/C=C\[C@H](c1ccc(Cl)cc1)N1CC[C@@H](CC(=O)O)C[C@H]1c1ccc(C(F)(F)F)cc1`, `CC(C)/C=C\[C@@H](c1ccc(Cl)cc1)N1CC[C@H](CC(=O)O)C[C@@H]1c1ccc(C(F)(F)F)cc1` is 21-fold higher in IC50: 30 nM for the first, 616 nM for the second. The first is the more potent here.

Compared with `O=C(O)CC1CCN(C(C#CCCCCOC(=O)CCCC[C@@H]2SC[C@@H]3NC(=O)N[C@@H]32)c2ccc(C(F)(F)F)cc2)C(c2ccc(C(F)(F)F)cc2)C1` (mixture of isomers), `O=C(O)CC1CCN(C(C#CCCCCOC(=O)CCCC[C@@H]2SC[C@@H]3NC(=O)N[C@@H]32)c2ccc(C3(C(F)(F)F)N=N3)cc2)C(c2ccc(C(F)(F)F)cc2)C1` (mixture of isomers) is 2-fold lower in IC50: 1000 nM for the first, 500 nM for the second. The second is the more potent here.

`CC(C)C#C[C@@H](c1ccc(C(F)(F)F)cc1)N1CC[C@H](CC(=O)O)C[C@@H]1c1ccc(C(F)(F)F)cc1` and `CC(C)C#C[C@@H](c1ccc(Cl)cc1)N1CC[C@H](CC(=O)O)C[C@@H]1c1ccc(C(F)(F)F)cc1` are within 1.5-fold of each other in IC50: 350 nM for the first, 300 nM for the second.

Work on `COc1cc(C(C#CC(C)C)N2CCC(CC(=O)O)CC2c2ccc(C(F)(F)F)cc2)ccc1-n1cnc(C)c1` (racemic) yielded an IC50 of 1000 nM.
